Sampled rows, rich in hits. Any-hit rate of the full collection: about 3.6%.
FID counter: displaces DNA intercalator in HCV helicase counter-screen; AID 1845; DNA fluorescent intercalator displacement, fluorescence; inhibition, % at 7.9 µM; hit rate 0.17% among 290,000; in the data active = inhibition above about 37%;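 also: 0% = vehicle and 100% = reference compound; higher means more ethidium bromide displaced from hairpin DNA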
NR3A LBD binder: modulators (binders) of human NR3A ligand-binding domain. hit rate 2.5% among 340,000. Tm shift relative to glycine control, % at 25 µM. AID 1259313. NR3A LBD differential scanning fluorimetry, Tm shift; 0% = protein alone, 100% = glycine-bound protein;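 active = melting temperature shift of at least 10% of the positive control shift, at one fixed dose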
FGF22 binding: binders of recombinant human FGF22 by thermal shift; SYPRO orange fluorescence; percent of sucrose octasulfate shift, DMSO zero; activity (Tm shift, normalised), % at 9.99 µM; hit rate 1.5% among 340,000; AID 651658;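 active = mean Tm shift, scaled 0 neutral to 100 positive control, at about 1.3% or above, every replicate too, limit read from the data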
Target sequence (Q9HCT0 whole entry, looked up): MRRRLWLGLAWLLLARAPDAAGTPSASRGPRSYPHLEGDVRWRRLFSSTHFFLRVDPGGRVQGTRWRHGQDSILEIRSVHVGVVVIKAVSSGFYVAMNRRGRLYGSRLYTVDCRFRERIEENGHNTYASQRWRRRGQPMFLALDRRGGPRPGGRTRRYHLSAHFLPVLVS
HCV NS3 hel inh: blocks Hepatitis C virus NS3 helicase unwinding | NS3 helicase DNA unwinding, Cy5 molecular beacon fluorescence | inhibition, % at 10.9 µM | hit rate 0.56% among 290,000;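 active = inhibition above the mean of all tested compounds plus 3 SD, set per campaign, cut at about 35% in these data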;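 also: 0% = DMSO wells and 100% = thioflavine S control wells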
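System: Hepatitis C virus NS3 helicase domain fragment enzyme | Reagent: Annealed dual-labelled DNA beacon duplex, ATP-started | Compound dosing: 10.9 µM single point, 0.8% DMSO | Incubation: 1 h reaction at 25 °C, ATP-initiated | Technique: Cy5 fluorescence | Evaluation: Percent inhibition from t60/t0 fluorescence ratio | Benchmarks: Low DMSO, high thioflavine S at 110 µM | Replication: Singlicate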
EBNA-1 inhibitor: blocks EBNA-1 binding to DNA; EBNA-1 DNA binding, fluorescence polarization; inhibition, % at 14.8 µM; hit rate 0.34% among 300,000; in the data active = inhibition above about 28%
ZTA DNA inh: ZTA (EBV) inhibition in EBNA-1 counter-screen; inhibition, % at 11 µM; hit rate 0.15% among 320,000; AID 2234; ZTA-DNA binding, fluorescence polarization; P03206; in the data active = inhibition above about 33%
Target sequence (P03206 whole entry, looked up): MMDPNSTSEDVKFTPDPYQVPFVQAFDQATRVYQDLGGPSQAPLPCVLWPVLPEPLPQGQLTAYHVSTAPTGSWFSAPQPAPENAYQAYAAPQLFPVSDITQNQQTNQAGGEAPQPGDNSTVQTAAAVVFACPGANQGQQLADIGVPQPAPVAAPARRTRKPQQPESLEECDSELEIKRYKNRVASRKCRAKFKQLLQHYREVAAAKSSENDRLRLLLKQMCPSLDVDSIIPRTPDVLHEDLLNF
Numbers without * were called inactive; / = no result given.

SMILES | FID counter | NR3A LBD binder | FGF22 binding | HCV NS3 hel inh | EBNA-1 inhibitor | ZTA DNA inh
C[C@@H]1CN([C@@H](C)CO)C(=O)c2cc(-c3ccc(F)cc3)cnc2O[C@H]1CN(C)C(=O)C1CCC1 | / | / | 0 | / | / | /
COc1ccc(-n2c(C)cc(C3=NNC(=NC4CC4)SC3)c2C)cc1 | -13 | 0 | 0 | -5 | / | /
Oc1ccc(-c2csc(Nc3ncccn3)n2)c(O)c1 | 6 | 2 | 0 | -14 | 1 | 8
CC(=O)N1CCc2cc(C(=O)CN3CCCCC3)ccc21 | -6 | 13* | 0 | 9 | 6 | 13
C[C@H](CO)N1C[C@H](C)[C@H](CN(C)C)Oc2ccc(NC(=O)Cc3cn(C)c4ccccc34)cc2C1=O | / | / | 0 | / | / | /
COc1ccc(NC(=O)c2cc(-c3cc(Cl)ccc3OC)n[nH]2)c(OC)c1 | / | / | 0 | / | / | /
O=C(Nc1ccc(F)c([N+](=O)[O-])c1)C(=O)c1c(O)[nH]c2ccccc12 | -2 | -8 | 0 | 0 | 0 | -4
CCCc1cc(C(=O)Nc2cccc(Cl)c2)no1 | -2 | 13* | 0 | 3 | -8 | -9
C[C@@H]1CN([C@H](C)CO)C(=O)c2cc(NS(=O)(=O)c3ccc(F)cc3)ccc2O[C@H]1CN(C)Cc1ccccc1 | / | / | 0 | / | / | /
O=C(Nc1ccc(Cl)c(Cl)c1)Nc1ccccc1NS(=O)(=O)c1cccs1 | -3 | 34* | 1.7* | 16 | 17 | 10
COc1ccc(-c2n(CC(=O)OC3CC(C)CCC3C(C)C)c3ccccc3[n+]2C)cc1 (configuration not stated) | 36 | 6 | 44* | -73 | / | /
COCCNC(=O)/C(C#N)=C/c1ccc2c(c1)OCO2 | 7 | -1 | 44* | -5 | 6 | 2
CCNC(=O)C[C@@H]1CC[C@H]2[C@H](COc3ccc(NC(=O)Nc4ccccc4F)cc3C(=O)N2C)O1 | / | / | 0 | / | / | /
Cc1nc(-c2ccc3c(c2)OCCO3)cs1 | 0 | 3 | 43* | 4 | 6 | -7
O=C(CCC(=O)c1cccs1)OCC(=O)N1CCN(C(=O)c2ccco2)CC1 | -1 | 1 | / | 0 | 5 | 7
COc1ccc(-c2cn3ccccc3n2)cc1 | -3 | 26* | 1 | 5 | -5 | -10
O=C(C[C@H]1CC[C@@H](NC(=O)C2CCOCC2)[C@H](CO)O1)Nc1nccs1 | / | / | 0 | / | / | /
CN(C(=O)Cc1noc2ccccc12)c1ccccc1 | 2 | 12* | / | -7 | 7 | 24
C[C@@H]1CN([C@H](C)CO)C(=O)Cc2cc(NC(=O)Nc3cccc4ccccc34)ccc2O[C@H]1CN(C)S(=O)(=O)c1cn(C)cn1 | / | / | 0 | / | / | /
CCCNC(=O)[C@@H]1[C@@H](CO)[C@@H]2Cn3c(ccc(-c4ccc(F)cc4)c3=O)[C@@H]2N1CCC | / | / | 0 | / | / | /
CCOc1ccccc1/C=N/n1c(C2CCCCC2)n[nH]c1=S | -34 | 1 | 0 | 19 | 3 | -4
O=C(Nc1ccc(Br)cc1)NC1CCCCCCC1 | -8 | 11* | 0 | -6 | 6 | -10
CCOc1ccc(CNC(=O)c2cc3oc4ccccc4c3n2C)cc1 | -11 | -5 | / | -11 | 5 | -6
O=C(N/N=C/c1ccc(OCc2ccccc2)cc1)c1ccco1 | -23 | 13* | 0 | -1 | 5 | -6
CCOC(=O)[C@@H]1[C@H]2COc3ccccc3[C@H]2N2C(=O)N(c3cccc(Cl)c3)C(=O)[C@]12C | / | 17* | 0 | / | / | /
O=C(CSc1ccc(Cl)cc1)Nc1cccc(-c2nc3ccccc3[nH]2)c1 | -1 | 32* | / | 1 | 2 | -24

Screening data as filed in PubChem.
